Laboratory results: ChEMBL document CHEMBL1287677, “Antimalarial histone deacetylase inhibitors containing cinnamate or NSAID components” (Bioorg Med Chem Lett, 2010)
pIC50: −log10 of the molar value. The source made the active and inactive calls. No cut-off for these calls is given here.

Key:
[1] = system: Plasmodium falciparum; assay: Antimalarial activity against drug-sensitive ring-stage Plasmodium falciparum 3D7 infected in human O+ erythrocytes assessed as inhibition of parasite growth by [3H]hypoxanthine incorporation assay; format: functional, organism-based
[2] = target: T1, Histone deacetylase (Plasmodium falciparum 3D7) (UniProt Q7K6A1); assay: (§1) Inhibition of Plasmodium falciparum 3D7 HDAC1 in infected-human erythrocytes assessed as histone H4 hyperacetylation after 1.5 hrs by SDS-PAGE analysis; format: cell-based
T1 sequence (whole entry): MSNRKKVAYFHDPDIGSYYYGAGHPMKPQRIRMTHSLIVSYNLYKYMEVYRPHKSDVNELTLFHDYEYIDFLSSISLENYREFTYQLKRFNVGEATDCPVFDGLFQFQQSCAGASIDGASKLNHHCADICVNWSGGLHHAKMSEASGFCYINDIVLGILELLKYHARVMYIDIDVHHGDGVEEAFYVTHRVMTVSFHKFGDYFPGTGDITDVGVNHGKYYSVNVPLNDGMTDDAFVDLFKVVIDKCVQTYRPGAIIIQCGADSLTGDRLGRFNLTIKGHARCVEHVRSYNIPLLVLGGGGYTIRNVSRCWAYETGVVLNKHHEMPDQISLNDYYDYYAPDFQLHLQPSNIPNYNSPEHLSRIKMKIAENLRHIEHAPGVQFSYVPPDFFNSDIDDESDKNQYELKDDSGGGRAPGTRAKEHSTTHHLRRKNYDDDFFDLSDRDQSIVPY

[3] = target: T2, Histone deacetylase (Plasmodium falciparum 3D7, UniProt Q7K6A1); assay: as §1; format: cell-based
T2 sequence (Q7K6A1 whole entry): T1 sequence (whole entry)

[4] = Selectivity index, ratio of IC50 for human HeLa cells to IC50 for drug-sensitive ring-stage Plasmodium falciparum 3D7; format: toxicity, cell-based; conditions: read-out: Selectivity Index
[5] = target: T1, Histone deacetylase (Plasmodium falciparum 3D7); assay: Inhibition of trophozoite stage of Plasmodium falciparum 3D7 HDAC1 in infected-human erythrocytes assessed as histone H4 hyperacetylation at 20 to 100 nM after 3.5 hrs by Western blot analysis; format: cell-based
Outline: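 P. falciparum 3D7-infected erythrocytes exposed to 20 and 100 nM compound for 3.5 h. Vehicle controls (0.1% DMSO) sampled at start and at 3.5 h. Total protein extracted and run on 15% SDS–PAGE. Histone H4 hyperacetylation read by Western blot with polyclonal anti-tetra-acetyl histone H4 antiserum. Loading checked by Coomassie staining of a matched gel.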

[6] = Selectivity index, ratio of IC50 for human NFF to IC50 for drug-sensitive ring-stage Plasmodium falciparum 3D7
Outline: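 Ratio computed as NFF IC50 divided by 3D7 IC50. Each IC50 is the mean of three experiments.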

[7] = system: NFF; assay: Cytotoxicity against human NFF after 96 hrs by sulforhodamine B assay; format: cell-based

SMILES	pIC50 [1]	IC90 [1] [nM]	further results
CC(C)CCOc1ccc(/C=C/C(=O)N[C@@H](CCCCCC(=O)NO)C(=O)Nc2cccc3cccnc23)cc1	6.66	536	
Cc1ccc(C(=O)c2ccc(CC(=O)N[C@@H](CCCCCC(=O)NO)C(=O)Nc3cccc4cccnc34)n2C)cc1	7.33	102	
Cc1ccc(COc2ccc(/C=C/C(=O)N[C@@H](CCCCCC(=O)NO)C(=O)Nc3cccc4cccnc34)cc2)cc1	6.82	375	
O=C(/C=C/c1ccc(Oc2ccccc2)cc1)N[C@@H](CCCCCC(=O)NO)C(=O)Nc1cccc2cccnc12	6.81		
O=C(/C=C/c1ccco1)N[C@@H](CCCCCC(=O)NO)C(=O)Nc1cccc2cccnc12	7.82	27	
O=C(CCCCC[C@H](NC(=O)c1cc2ccccc2[nH]1)C(=O)Nc1cccc2cccnc12)NO			inhibition [2]: Dose-dependent effect; pIC50 [3]: 7.11
COc1ccc2cc([C@H](C)C(=O)N[C@@H](CCCCCC(=O)NO)C(=O)Nc3cccc4cccnc34)ccc2c1	7.85	24	selectivity ratio [4]: 17; inhibition [5]: Active; Selectivity Index [6]: 12; pIC50 [7]: 6.77
COc1cc(/C=C/C(=O)N[C@@H](CCCCCC(=O)NO)C(=O)Nc2cccc3cccnc23)cc(OC)c1O	7.85	26	
O=C(CCCCC[C@H](NC(=O)c1ccccc1O)C(=O)Nc1cccc2cccnc12)NO	6.94	214	
O=C(/C=C/c1ccccc1)N[C@@H](CCCCCC(=O)NO)C(=O)Nc1cccc2cccnc12			inhibition [2]: Dose-dependent effect; pIC50 [3]: 7.06
COc1cc(/C=C/C(=O)N[C@@H](CCCCCC(=O)NO)C(=O)Nc2cccc3cccnc23)cc(OC)c1OC	7.28		
O=C(CCCCC[C@H](NC(=O)Cc1ccccc1Nc1c(Cl)cccc1Cl)C(=O)Nc1cccc2cccnc12)NO	7.19	119	
O=C(/C=C/c1cccc(OC/C=C/c2ccccc2)c1)N[C@@H](CCCCCC(=O)NO)C(=O)Nc1cccc2cccnc12	6.40	805	
COc1ccc2[nH]c(C)c(CC(=O)N[C@@H](CCCCCC(=O)NO)C(=O)Nc3cccc4cccnc34)c2c1	7.89	22	selectivity ratio [4]: 17; inhibition [5]: Active; Selectivity Index [6]: 20; pIC50 [7]: 6.59
CC(C)CCOc1cccc(/C=C/C(=O)N[C@@H](CCCCCC(=O)NO)C(=O)Nc2cccc3cccnc23)c1	< 6.00	> 1000	
O=C(/C=C/c1ccc(OCc2ccc(Br)cc2)cc1)N[C@@H](CCCCCC(=O)NO)C(=O)Nc1cccc2cccnc12	6.45	687	
CC(C(=O)N[C@@H](CCCCCC(=O)NO)C(=O)Nc1cccc2cccnc12)c1ccc(N2Cc3ccccc3C2=O)cc1 (stereo partly specified)	7.49	65	
COc1ccc(CCNC(=O)[C@H](CCCCCC(=O)NO)NC(=O)c2ccc(N(C)C)cc2)cc1OC	7.00		
COc1ccc(/C=C/C(=O)N[C@@H](CCCCCC(=O)NO)C(=O)Nc2cccc3cccnc23)cc1OC	7.47	61	
CN(C)c1ccc(C(=O)N[C@@H](CCCCCC(=O)NO)C(=O)Nc2cccc3ccccc23)cc1	7.68		
CCCCOc1ccc(/C=C/C(=O)N[C@@H](CCCCCC(=O)NO)C(=O)Nc2cccc3cccnc23)cc1	6.74	373	
CC(C)c1ccc(NC(=O)[C@H](CCCCCC(=O)NO)NC(=O)c2ccc(N(C)C)cc2)cc1	7.66		
CC(C(=O)N[C@@H](CCCCCC(=O)NO)C(=O)Nc1cccc2cccnc12)c1ccc(-c2ccccc2)c(F)c1 (stereo partly specified)	7.38	76	
C[C@@H]1CC[C@H]2[C@@H](C)C(=O)O[C@@H]3O[C@@]4(C)CC[C@@H]1[C@]32OO4			inhibition [5]: inactive
CN(C)c1ccc(C(=O)N[C@@H](CCCCCC(=O)NO)C(=O)Nc2ccccc2Cc2ccccc2)cc1	8.30		inhibition [5]: Active
CN(C)c1ccc(C(=O)N[C@@H](CCCCCC(=O)NO)C(=O)Nc2cccc3cccnc23)cc1			selectivity ratio [4]: 17; Selectivity Index [6]: 30
Cc1cccc(Nc2ccccc2C(=O)N[C@@H](CCCCCC(=O)NO)C(=O)Nc2cccc3cccnc23)c1C	7.29	89	
CC1=C(CC(=O)N[C@@H](CCCCCC(=O)NO)C(=O)Nc2cccc3cccnc23)c2cc(F)ccc2C1=Cc1ccc(S(C)=O)cc1 (stereo partly specified)	7.46	35	
O=C(/C=C/c1cccc(Br)c1)N[C@@H](CCCCCC(=O)NO)C(=O)Nc1cccc2cccnc12	7.30		
O=C(/C=C/c1ccc(OC/C=C/c2ccccc2)cc1)N[C@@H](CCCCCC(=O)NO)C(=O)Nc1cccc2cccnc12	6.34	827	
